Experimental data pooled from the literature.
Action: inhibitor
CA12: Carbonic anhydrase 12 (CA12, Homo sapiens, UniProt O43570)
USP51: Ubiquitin carboxyl-terminal hydrolase 51 (USP51, Homo sapiens, UniProt Q70EK9)
SLC6A3: Sodium-dependent dopamine transporter (SLC6A3, Homo sapiens, UniProt Q01959)
DRD3: D(3) dopamine receptor (DRD3, Homo sapiens, UniProt P35462)

Structure (SMILES)	target	assay	system	setting	inhibition [%]
CCOC(=O)C1CSc2[nH]c(=O)sc2C1c1cn(-c2ccccc2)nc1-c1ccc(C)cc1 (stereo not drawn)	CA12	enzyme activity, absorbance		10 nM	11.9
COc1ccc(-c2oc3c(CC=C(C)C)c(O[C@@H]4O[C@H](CO)[C@@H](O)[C@H](O)[C@H]4O)cc(O)c3c(=O)c2O[C@@H]2O[C@@H](C)[C@H](O)[C@@H](O)[C@H]2O)cc1	USP51	enzyme activity		5 µM	7
Clc1ccc(C(c2ccc(Cl)cc2)c2nnnn2CCCCN2CCC(Cc3ccc(Cl)c(Cl)c3)CC2)cc1	SLC6A3	transporter uptake	HEK293	1 µM	62.6
COc1ccccc1N1CCN(CC(O)Cn2cnc3c2c(=O)n(C)c(=O)n3C)CC1 (stereo not drawn)	DRD3	enzyme activity		10 µM	-20.3
N#CC1CSc2[nH]c(=O)sc2C1c1cn(-c2ccccc2)nc1-c1ccc(Br)cc1 (stereo not drawn)	CA12	enzyme activity, absorbance		10 nM	28.1
Clc1ccc(C(c2ccc(Cl)cc2)c2nnnn2CCCN2CCC(Cc3ccccc3)CC2)cc1	SLC6A3	transporter uptake	HEK293	1 µM	90.8
COc1cc(OC)c(OC)cc1CN1CCN(Cc2c[nH]c3ccccc23)CC1	DRD3	enzyme activity		10 µM	8.6
CCOC(=O)C1CSc2[nH]c(=O)sc2C1c1cn(-c2ccccc2)nc1-c1ccccc1 (stereo not drawn)	CA12	enzyme activity, absorbance		10 nM	10.6
Clc1ccc(C(c2ccc(Cl)cc2)c2nnnn2CCCN2CCC(CCCc3ccccc3)CC2)cc1	SLC6A3	transporter uptake	HEK293	1 µM	19.8
CCOC(=O)C1CSc2[nH]c(=O)sc2C1c1cn(-c2ccccc2)nc1-c1ccc(OC)cc1 (stereo not drawn)	CA12	enzyme activity, absorbance		1 µM	58.2
Cc1ccccc1N1CCN(CCCCN2C(=O)C3CCCN3C2=O)CC1 (stereo not drawn)	DRD3	enzyme activity		10 µM	47.3
Cc1ccc(-c2nn(-c3ccccc3)cc2C2c3sc(=O)[nH]c3SC3C(=O)N(c4ccccc4)C(=O)C32)cc1 (stereo not drawn)	CA12	enzyme activity, absorbance		10 µM	73.9
CC[C@H]1CN2CCc3cc(OC)c(OC)cc3[C@@H]2C[C@@H]1C[C@H]1NCCc2cc(OC)c(OC)cc21	USP51	enzyme activity		5 µM	20
CCOC(=O)C1CSc2[nH]c(=O)sc2C1c1cn(-c2ccccc2)nc1-c1ccc(Cl)cc1 (stereo not drawn)	CA12	enzyme activity, absorbance		1 µM	73.2
Clc1ccc(C(c2ccccc2)c2nnnn2CCCCN2CCC(CCc3ccccc3)CC2)cc1 (stereo not drawn)	SLC6A3	transporter uptake	HEK293	1 µM	74.6
C[Se]CC[C@H](N)C(=O)O	USP51	enzyme activity		5 µM	34
O=C1C2CCCN2C(=O)N1CCCCN1CCN(c2cccc(Cl)c2)CC1 (stereo not drawn)	DRD3	enzyme activity		10 µM	63.4
CC(C)Oc1ccc2c(=O)c(-c3ccccc3)coc2c1	USP51	enzyme activity		5 µM	43
Fc1ccc(C(c2ccc(F)cc2)c2nnnn2CCCN2CCC(Cc3ccccc3)CC2)cc1	SLC6A3	transporter uptake	HEK293	1 µM	93.5
O=c1oc2cc(OCC(O)CN3CCN(c4ccc(F)cc4)CC3)ccc2c2c1CCC2 (stereo not drawn)	DRD3	enzyme activity		10 µM	0
Clc1ccc(C(c2ccc(Cl)cc2)c2nnnn2CCCCN2CCN(CCCc3ccccc3)CC2)cc1	SLC6A3	transporter uptake	HEK293	1 µM	72.7
CC(=O)Nc1ccc(N2C(=O)CC(NCCc3ccccc3)C2=O)cc1 (stereo not drawn)	DRD3	enzyme activity		10 µM	5.54
Nc1ncnc2c1ncn2[C@@H]1O[C@H](CO)[C@@H](O)[C@H]1O	USP51	enzyme activity		5 µM	24
CCOC(=O)C1CSc2[nH]c(=O)sc2C1c1cn(-c2ccccc2)nc1-c1ccc(Br)cc1 (stereo not drawn)	CA12	enzyme activity, absorbance		1 µM	55.8
O=C1c2cccc(O)c2C(=O)c2c(O)cccc21	USP51	enzyme activity		5 µM	14
Cc1ccccc1N1CCN(CC(O)COc2ccc(C(=O)c3ccccc3)cc2)CC1 (stereo not drawn)	DRD3	enzyme activity		10 µM	53.1
N[C@@H](CSSC[C@H](N)C(=O)O)C(=O)O	USP51	enzyme activity		5 µM	24
OC(CNCc1cccc(Oc2nnnn2-c2ccccc2)c1)c1ccccc1 (stereo not drawn)	DRD3	enzyme activity		10 µM	29.3
O=C(O)CC(O)C(=O)O (stereo not drawn)	USP51	enzyme activity		5 µM	31
O=C1NC(=S)C(=Cc2cn(-c3ccccc3)nc2-c2ccc(Br)cc2)S1	CA12	enzyme activity, absorbance		10 µM	49.8
